# Assay results of several laboratories.
# FLT3: Receptor-type tyrosine-protein kinase FLT3 (FLT3, Homo sapiens, UniProt P36888)
# FLT3 autoinhibited: Receptor-type tyrosine-protein kinase FLT3, autoinhibited (FLT3, Homo sapiens, UniProt P36888)
# FLT3 N841I: Receptor-type tyrosine-protein kinase FLT3 (FLT3, Homo sapiens, UniProt P36888, N841I)
# FLT3 D835V: Receptor-type tyrosine-protein kinase FLT3 (FLT3, Homo sapiens, UniProt P36888, D835V)
# FLT3 D835H: Receptor-type tyrosine-protein kinase FLT3 (FLT3, Homo sapiens, UniProt P36888, D835H)
# FLT3 K663Q: Receptor-type tyrosine-protein kinase FLT3 (FLT3, Homo sapiens, UniProt P36888, K663Q)
# FLT3 R834Q: Receptor-type tyrosine-protein kinase FLT3 (FLT3, Homo sapiens, UniProt P36888, R834Q)
SMILES,target,assay,setting,remaining binding
c1cncc(-c2cccc(Nc3nccc(NC4CCCCC4)n3)c2)c1,FLT3,"binding, competition with immobilised ligand",10 µM,0.35%
CCc1ccccc1C(=O)Nc1n[nH]c2c(C)c(F)c(C3C(C#N)=C(C)N(C)C(C)=C3C#N)cc12,FLT3 autoinhibited,"cell-free assay, competition with immobilised ligand",1 µM,88%
COc1cnc(Nc2cccc(S(N)(=O)=O)c2)nc1N1CCN(c2ccccc2)CC1,FLT3 autoinhibited,"binding, competition with immobilised ligand",1 µM,91%
CN(C)c1ncc(F)c(-c2cnn3ncccc23)n1,FLT3,binding,1 µM,100%
O=C(NCCCN1CCOCC1)c1ccc(Nc2nccc(-c3cc4ccccc4s3)n2)cc1,"Receptor-type tyrosine-protein kinase FLT3 (FLT3, Homo sapiens, UniProt P36888, F691L/ITD)","binding, competition with immobilised ligand",1 µM,37%
c1cnn2ncc(-c3ccnc(N4CCC45COC5)n3)c2c1,FLT3,binding,1 µM,85%
C=CC(=O)N1CCC(C(=O)NCC(=O)N2CCN(c3nc(-c4cnc(N)nc4C(F)F)nc(N4CCOCC4)n3)CC2)CC1,FLT3 N841I,"binding, competition with immobilised ligand",1 µM,100%
N[C@@H]1CCN(c2nccc(-c3cnn4ncccc34)n2)C1,FLT3,binding,1 µM,100%
Cc1cnc(Nc2ccc(C(=O)N3CCC(N4CCCC4)CC3)cc2)nc1-c1cc2ccccc2s1,FLT3 D835V,"binding, competition with immobilised ligand",1 µM,0.6%
Nc1ncc2c(n1)-c1c([nH]c3ccc(C#CC4CC4)cc13)CCCC2,FLT3 D835H,"binding, competition with immobilised ligand",1 µM,88%
Cc1cnn2ncc(-c3ccnc(N(C)C)n3)c2c1,FLT3 D835V,binding,1 µM,66%
O=C(NCCCN1CCOCC1)c1ccc(Nc2ncc(Cl)c(-c3ccc(Cl)s3)n2)cc1,"Receptor-type tyrosine-protein kinase FLT3 (FLT3, Homo sapiens, UniProt P36888, D835V/ITD)","binding, competition with immobilised ligand",1 µM,1.8%
C[C@@H](c1ccc(-n2cnc3c(N)ncnc32)cc1)N1CCc2nn(C)c(Cc3ccccc3)c2C1=O,FLT3 D835H,"binding, competition with immobilised ligand",0.1 µM,94%
O=C(c1ccc(Nc2ncc(Cl)c(-c3cc4ccccc4s3)n2)cc1)N1CCC(N2CCCC2)CC1,FLT3 N841I,"binding, competition with immobilised ligand",1 µM,0%
COc1ncc2cc3ccccc3nc2c1C#N,FLT3 N841I,"cell-free assay, competition with immobilised ligand",5 µM,100%
O=C(NCc1ncc(C(F)(F)F)cc1Cl)c1ccc2c(c1)C1(CCS(=O)(=O)CC1)[C@H](C1CC1)N2S(=O)(=O)c1ccc(F)cc1,FLT3 D835H,"cell-free assay, competition with immobilised ligand",1 µM,92%
CN(C)c1nccc(-c2cnn3ncccc23)n1,FLT3 K663Q,binding,1 µM,100%
O=C(c1ccc(Nc2ncc(Cl)c(-c3ccc(Cl)s3)n2)cc1)N1CCC(N2CCCC2)CC1,FLT3 R834Q,"binding, competition with immobilised ligand",1 µM,5.3%
CNC(=O)[C@@H]1CC[C@@H](n2c(-c3ccc4cnccc4c3)nc3ccc(C(=O)NCc4cccc(C(N)=O)c4)cc32)C1,FLT3 D835H,"binding, competition with immobilised ligand",1 µM,100%
O=C(Nc1c[nH]nc1C(=O)NC1CCNCC1)c1cc(F)cc(F)c1,FLT3 D835H,"binding, competition with immobilised ligand",1 µM,100%
C[C@@H]1CN(c2cc(-c3n[nH]c4ccc(OC5(C)CC5)cc34)ncn2)C[C@H](C)O1,FLT3 K663Q,"cell-free assay, competition with immobilised ligand",0.1 µM,100%
COc1cnc(Nc2cccc(S(N)(=O)=O)c2)nc1N1CCN(c2ccccc2)C(=O)C1,FLT3,"binding, competition with immobilised ligand",1 µM,97%
O=C1NC(c2ccccn2)Sc2ccccc21 (centres unmarked),"Receptor-type tyrosine-protein kinase FLT3 (FLT3, Homo sapiens, UniProt P36888, D835Y)","cell-free assay, competition with immobilised ligand",1 µM,86%
C[C@H]1CCN(c2nccc(-c3cnn4ncccc34)n2)C1,FLT3 autoinhibited,binding,1 µM,72%
Cc1nccc(COC(=O)N2C[C@@H]3[C@@H](CNC(=O)c4ccc5[nH]nnc5c4)[C@@H]3C2)n1,FLT3 autoinhibited,"cell-free assay, competition with immobilised ligand",1 µM,93%
CCN1CCN(Cc2ccc(C(=O)Nc3ccc(C)c(Oc4ccc5c(c4)CC(=O)N5)c3)cc2C(F)(F)F)CC1,FLT3,"binding, competition with immobilised ligand",1 µM,41%
CN([C@@H]1CCc2c(CC(=O)O)c3cc(S(C)(=O)=O)ccc3n2C1)S(=O)(=O)c1ccc(F)cc1,FLT3 D835V,"cell-free assay, competition with immobilised ligand",1 µM,99%
O=C(c1ccc(Nc2nccc(-c3cc4ccccc4s3)n2)cc1)N1CCC(N2CCCC2)CC1,FLT3 autoinhibited,"binding, competition with immobilised ligand",1 µM,64%
O=c1nc(-c2ccccn2)sc2ccccc12,FLT3 R834Q,"binding, competition with immobilised ligand",1 µM,100%
CN(CCCC(F)(F)F)c1nccc(-c2cnn3ncccc23)n1,FLT3 R834Q,binding,1 µM,100%
CCS(=O)(=O)c1cc2cc(C[C@](O)(CC(C)(C)c3ccc(F)cc3C(N)=O)C(F)(F)F)[nH]c2cn1,FLT3 N841I,"cell-free assay, competition with immobilised ligand",1 µM,93%
O=C(NCC1CCOCC1)c1n[nH]cc1NC(=O)c1c(F)cccc1F,FLT3 autoinhibited,"binding, competition with immobilised ligand",1 µM,78%
